According to ChEMBL document CHEMBL1132143, “Effect of A-ring modifications on the DNA-binding behavior and cytotoxicity of pyrrolo[2,1-c][1,4]benzodiazepines” (J Med Chem, 1999):

What was measured:
Calf thymus DNA [1] = assay: Tested for thermal denaturation against CT-DNA at 4 hours; assay type: nucleic-acid assay; conditions: Bos taurus
How it was run: (§1)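 CT-DNA (42% G+C) at 100 μM in DNA phosphate with compound at 20 μM (5:1 ratio). Buffer pH 7.00, 10 mM sodium phosphate, 1 mM EDTA, ≤0.6% v/v MeOH. Incubated at 37.0 °C for the stated time. Melted at 1 °C/min from 45 to 98 °C, read at 260 nm. ΔTm is Tm with ligand minus free DNA Tm, MeOH-corrected; mean ± SD of ≥3 runs.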

Calf thymus DNA [2] = assay: Tested for thermal denaturation against CT-DNA at 0 hours; assay type: nucleic-acid assay; conditions: Bos taurus; how it was run: as §1
L1210 [3] = assay: Tested for cytotoxicity against L1210 Leukemia cell; assay type: functional, cell-based; conditions: Mus musculus
How it was run: (§2)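 L1210 mouse leukemia grown in suspension. Seeded day 0 at 10^4 cells/mL in RPMI 1640 with 10% horse serum. Log phase checked day 1, then compound added for 48 h at 37 °C. Cells counted day 3 by Coulter counter. IC50 is 50% growth inhibition versus solvent-treated controls. Dose range 10^-4–10^-11 M in 10-fold steps, <0.05% v/v DMSO.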

Calf thymus DNA [4] = assay: Tested for thermal denaturation against CT-DNA at 18 hours; conditions: Bos taurus
[5] = Tested for cytotoxicity against ADJ/PC6 plasmacytoma; assay type: functional, cell-based, Mus musculus
How it was run: (§3)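 ADJ/PC6 mouse plasmacytoma grown in suspension. Seeded day 0 at 3–5 × 10^4 cells/mL in Dulbecco's medium with 20% horse serum. Log-phase confirmed day 1, then compound added for 72 h at 37 °C. Cells counted day 4 by Coulter counter. IC50 is the dose giving 50% growth inhibition versus solvent controls. Screened 10^-4–10^-11 M in 10-fold steps, <0.05% v/v DMSO.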

CH1 = assay: Tested for cytotoxicity against CH1 human ovarian cells; assay type: functional, cell-based
How it was run: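 CH1 human ovarian monolayer, plated day 0 at 100–200 cells per T25 flask in Dulbecco's medium with 10% fetal calf serum and allowed to attach overnight. Compound added day 1 and left continuously at 37 °C. Colonies fixed day 9 in EtOH, stained with methylene blue and counted. IC50 is 50% inhibition versus solvent controls. Range 10^-4–10^-11 M, 10-fold steps.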

Calf thymus DNA [6] = assay: Tested for thermal denaturation against CT-DNA; conditions: Bos taurus
L1210 [7] = assay: Tested for cytotoxicity against L1210 mouse Leukemia cell; assay type: functional, cell-based; how it was run: as §2
[8] = Tested for cytotoxicity against ADJ/PC6 mouse plasmacytoma; assay type: functional, cell-based; how it was run: as §3

ΔTm (Calf thymus DNA [1]) [°C] | ΔTm (Calf thymus DNA [2]) [°C] | ΔTm (Calf thymus DNA [4]) [°C] | ΔTm (Calf thymus DNA [6]) [°C] | SMILES | IC50 (L1210 [3]) [nM] | IC50 [5] [nM] | IC50 (CH1) [nM] | IC50 (L1210 [7]) [nM] | IC50 [8] [nM]
0.4 | 0.2 | 0.4 | – | COc1cc2c(cc1OCc1ccccc1)N=C[C@@H]1CCCN1C2=O | 3000 | 370 | 1000 | – | –
0.4 | 0.3 | 0.6 | – | O=C1c2ccccc2N=C[C@@H]2CCCN12 | > 100000 | 38000 | 42000 | – | –
0.5 | 0.3 | – | 0.5 | CO[C@@H]1Nc2ncccc2C(=O)N2CCC[C@@H]12 | – | – | 43000 | 13000 | > 50000
0.4 | 0.2 | 0.6 | – | COc1cc2c(cc1OCCCOCc1ccccc1)N=C[C@@H]1CCCN1C2=O | 2400 | 2300 | 290 | – | –
0.2 | 0.1 | 0.4 | – | O=C1c2cc3c(cc2N=C[C@@H]2CCCN12)OCO3 | 1500 | 1900 | 260 | – | –
0.6 | 0.3 | – | 0.7 | CO[C@H]1Nc2nccnc2C(=O)N2CCC[C@@H]12 | – | – | 17000 | – | –

Second part, the molecule before the results:

SMILES | ΔTm (Calf thymus DNA [1]) [°C] | ΔTm (Calf thymus DNA [2]) [°C] | ΔTm (Calf thymus DNA [4]) [°C] | ΔTm (Calf thymus DNA [6]) [°C] | IC50 (L1210 [3]) [nM] | IC50 [5] [nM] | IC50 (CH1) [nM] | IC50 (L1210 [7]) [nM] | IC50 [8] [nM]
O=C1c2cc3c(cc2N=C[C@@H]2CCCN12)OCCO3 | 0.3 | 0.1 | 0.5 | – | 2700 | 3400 | 460 | – | –
CCCCOC1CC[C@H]2C=Nc3cc(O)c(OC)cc3C(=O)N12 (some centres undefined) | 0.6 | 0.5 | 0.8 | – | 2700 | 1300 | 430 | – | –
COc1cc2c(cc1O)N=C[C@@H]1CCCN1C2=O | 0.5 | 0.3 | – | – | – | 330 | 100 | – | –
COC1Nc2c(ccc(C)c2O)C(=O)N2C=C(/C=C/C(N)=O)C[C@@H]12 (some centres undefined) | 11.2 | 9.4 | 13 | – | – | – | 320 | 22 | 2.8
COc1cc2c(cc1NC(=O)OCc1ccccc1)N=C[C@@H]1CCCN1C2=O | 0.2 | 0.1 | – | 0.4 | – | – | 1800 | 4500 | 3200
COc1nc(OC)c2c(n1)C(=O)N1CCC[C@H]1C=N2 | 0.2 | 0.1 | – | 0.3 | – | – | – | 42000 | –
COc1cc2c(cc1O)C(=O)N1CCC[C@H]1C=N2 | 0.5 | 0.3 | 0.6 | – | 2700 | 2700 | 200 | – | –
COC(=O)c1c2c(nn1C)C(=O)N1CCC[C@H]1C=N2 | 0.3 | 0.2 | – | 0.5 | – | – | > 100000 | 35000 | > 50000
C/C=C1\C[C@H]2C=Nc3cc(O)c(OC)cc3C(=O)N2C1 | 2.4 | 1 | 2.6 | – | 3.7 | 1.8 | 0.13 | – | –
COC(=O)CCOc1cc2c(cc1OC)C(=O)N1CCC[C@H]1C=N2 | 0.5 | 0.3 | 0.6 | – | – | – | 4400 | – | –
CO[C@H]1Nc2ncccc2C(=O)N2CCC[C@@H]12 | 0.5 | 0.3 | – | 0.5 | – | – | 43000 | 13000 | > 50000
